An excerpt weighted towards active compounds, which were near 3.1% of everything screened.
SENP8 block-1: SENP8 protease inhibitors, primary screen, biochemical, luminescence; actives 1.2% (n = 330,000); purified SENP8, Z-RLRGG-aminoluciferin cleavage; inhibition, % at 10 µM; AID 2540, 2010; in the data active means inhibition above about 50%
UBC13 polyUb: UBC13 polyubiquitin chain formation inhibitors, primary screen, biochemical, TR-FRET, uHTS | inhibition, % at 20 µM | actives 0.47% (n = 330,000) | Ubiquitin-conjugating enzyme E2 N (Homo sapiens), P61088; in the data active means inhibition above about 45%, passing the limit was not always enough
Target sequence (P61088 whole entry, looked up): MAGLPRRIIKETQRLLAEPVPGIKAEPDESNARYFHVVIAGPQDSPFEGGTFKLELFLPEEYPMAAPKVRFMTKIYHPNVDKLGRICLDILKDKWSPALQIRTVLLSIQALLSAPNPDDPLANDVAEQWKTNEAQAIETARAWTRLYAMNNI
SENP8 block-2: human SENP8 protease inhibitors, primary screen, biochemical, fluorescence, Nedd8 protein substrate, uHTS; recombinant SENP8; Sentrin-specific protease 8 (Homo sapiens), Q96LD8; AID 602440, 2012; inhibition, % at 20 µM; actives 0.64% (n = 360,000); in the data active means inhibition mostly above about 40%, no sharp cut-off; inactive means mostly below about 27%
SENP7 inh: SENP7 protease inhibitors, primary screen, biochemical, luminescence, uHTS | Sentrin-specific protease 7 (Homo sapiens), Q9BQF6 | recombinant SENP7, Z-RLRGG-aminoluciferin luminescence, 40 min | inhibition, % at 5 µM | actives 1.5% (n = 330,000) | AID 434973, 2010;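 active means inhibition above about 50% at the single test dose, limit read from the data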;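 further: plate controls were DMSO with enzyme for no effect and no enzyme buffer wells for full effect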
Target sequence (Q9BQF6 706-1050 limits assumed): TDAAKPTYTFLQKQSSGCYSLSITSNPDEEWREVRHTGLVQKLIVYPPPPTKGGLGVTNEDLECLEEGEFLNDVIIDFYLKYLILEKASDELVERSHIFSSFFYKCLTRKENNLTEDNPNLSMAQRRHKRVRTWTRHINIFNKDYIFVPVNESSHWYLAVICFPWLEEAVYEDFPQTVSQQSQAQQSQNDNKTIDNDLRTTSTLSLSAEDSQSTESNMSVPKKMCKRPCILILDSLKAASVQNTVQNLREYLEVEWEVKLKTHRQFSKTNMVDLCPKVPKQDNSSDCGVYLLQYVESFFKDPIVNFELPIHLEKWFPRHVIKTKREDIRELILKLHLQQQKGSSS
SENP6 block: SENP6 protease inhibitors, primary screen, biochemical, luminescence, uHTS; Recombinant SENP6 catalytic domain, aminoluciferin luminescence; inhibition, % at 10 µM; actives 1.8% (n = 330,000); AID 2599, 2010;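 active means inhibition above about 50% at the single tested dose, limit read from the data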;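 further: plate controls were DMSO wells with enzyme for no effect and DMSO wells lacking enzyme for full effect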
Apaf-1 inh: inhibitors of human Apaf-1 apoptosome, primary screen, biochemical, DEVD-Rh110 fluorescence, uHTS; Apoptotic protease-activating factor 1 (Homo sapiens), O14727; reconstituted apoptosome caspase-3 activity; inhibition, % at 20 µM; actives 0.71% (n = 330,000); AID 489030, 2010; active means inhibition of at least 40% at 20 µM;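 further: plate controls were DMSO wells for no effect and DEVD-CHO caspase inhibitor wells for full effect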
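Material: reconstituted apoptosome with Apaf-1, cytochrome c, caspase-9, procaspase-3, dATP / Buffer or medium: pH 7.5 Hepes buffer with CHAPS, BSA, DTT / Also added: cytochrome c with DEVD-Rh110 / Schedule: compound with Apaf-1, dATP, procaspase-3 30 min, then 50 min reaction, room temperature / Technique: rhodamine 110 fluorescence at Ex 480/Em 540 nm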
SENP8 conf: SENP8 protease inhibitors, retest, confirmation, biochemical, luminescence, single concentration; shares compounds with SENP7 inh; Recombinant SENP8, Z-RLRGG-aminoluciferin luminescence, 60 min; inhibition, % at 12.5 µM; actives 40% (n = 6,200); AID 488912, 2010;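 active means mean inhibition across replicates above about 50%, limit read from the data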
SENP6 confirm: SENP6 protease inhibitors, confirmation, biochemical, luminescence, single concentration. shares compounds with SENP7 inh. inhibition, % at 12.5 µM. actives 58% (n = 6,200). recombinant SENP6, Z-RLRGG-aminoluciferin luminescence
SENP7 confirm: SENP7 protease inhibitors, retest, confirmation, biochemical, luminescence, single concentration; AID 488917, 2010; actives 69% (n = 6,200); shares compounds with SENP7 inh; recombinant SENP7, Z-RLRGG-aminoluciferin luminescence, 40 min; inhibition, % at 12.5 µM
Casp3 SENP sel: caspase-3 protease inhibitors, confirmation, selectivity assay for SENP inhibitor project, biochemical, single concentration | shares compounds with SENP7 inh | purified caspase-3, Z-DEVD-aminoluciferin luminescence, 60 min | inhibition, % at 12.5 µM | actives 60% (n = 6,200);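 active means mean inhibition above about 50%, limit read from the data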;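 further: plate controls were enzyme with DMSO for no effect and wells without caspase-3 for full effect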
Target sequence (P42574 28-227 limits assumed): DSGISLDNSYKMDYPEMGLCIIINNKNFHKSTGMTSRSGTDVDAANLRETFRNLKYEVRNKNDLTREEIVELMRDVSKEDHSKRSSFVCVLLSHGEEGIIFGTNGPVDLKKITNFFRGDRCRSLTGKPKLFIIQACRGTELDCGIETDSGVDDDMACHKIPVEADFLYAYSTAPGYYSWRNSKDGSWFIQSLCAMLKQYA
SENP luc ctr: counter-screen for SENP inhibitors: luminescence interference; shares compounds with SENP7 inh; Pre-incubated SENP8/Z-RLRGG-aminoluciferin, luciferase luminescence interference; inhibition, % at 12.5 µM; actives 39% (n = 6,200);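 active means mean inhibition above about 50% when retested at one dose, limit read from the data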;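 further: plate controls were DMSO wells with completed reaction for no effect and substrate without enzyme for full effect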
Numbers without * were called inactive; i = inactive; nt = not tested or not shown.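 How the source made its calls, unless noted: active means mean inhibition above about 50% in the one-dose retest (limit read from the data); inactive means the rest.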

SMILES	SENP8 block-1	UBC13 polyUb	SENP8 block-2	SENP7 inh	SENP6 block	Apaf-1 inh	SENP8 conf	SENP6 confirm	SENP7 confirm	Casp3 SENP sel	SENP luc ctr
Brc1ccc(-c2nnc(-c3ccccc3Br)o2)cc1	70.2*	-8.6	3.2	73.7*	63.9*	22.3	18.0	18.1	24.7	27.9	15.1
c1cncc(-c2nnc(-c3cccs3)o2)c1	-7.0	6.7	-132.7	0.4	8.2	4.8	nt	nt	nt	nt	nt
Cc1csc(NC(=O)c2cccs2)n1	2.5	3.1	2.6	31.4	17.4	-1.3	nt	nt	nt	nt	nt
Cc1ccc(C(=O)CC(=O)c2ccccc2)cc1	69.6*	4.7	20.5	66.2*	74.7*	7.5	-4.0	65.5*	91.3*	50.5*	44.3
C/C(=N/NC(=O)c1ccccc1O)c1ccc(N2C(=O)C3CCCCC3C2=O)cc1 (stereo not drawn)	-5.8	-4.0	-56.5	21.8	61.8*	1.7	-3.3	-2.4	-8.0	-2.8	-4.0
CCOc1ccc(C(=O)Nc2cc(C)on2)cc1	12.7	8.7	9.5	53.9*	47.4	-19.1	-24.0	16.9	56.6*	73.9*	-5.9
O=C(O)c1ccc(Nc2nc(-c3ccccc3)cs2)cc1	49.8	1.7	-72.0	65.2*	84.0*	-2.7	72.4*	70.4*	89.8*	63.3*	80.4*
COc1ccc(NC(=O)c2ccccn2)cc1	80.6*	0.6	-0.1	91.2*	93.8*	2.2	84.8*	85.7*	98.4*	94.7*	85.2*
Cn1c(CCc2ccccc2)n[nH]c1=S	-10.7	-7.3	21.8	-10.6	-11.1	-12.1	nt	nt	nt	nt	nt
Cc1ccc(-c2nc3cc(Cl)ccc3o2)cc1	75.3*	11.1	0.2	89.9*	90.9*	-7.4	7.2	16.6	35.1	12.9	5.9
COc1cc(OC)cc(C2=Cc3ccc(OC)cc3C(CC(C)=O)N2c2ccc(-c3cccs3)cc2)c1 (stereo not drawn)	nt	nt	-377.1	nt	nt	nt	nt	nt	nt	nt	nt
Nc1nc2c(ncn2[C@@H]2O[C@H](CNCc3cnc(N4CCOCC4)s3)[C@@H](O)[C@H]2O)c(=O)[nH]1	nt	nt	20.1	nt	nt	nt	nt	nt	nt	nt	nt
COc1cccc(NC(=O)c2cccc(Cl)c2)c1	77.0*	5.2	21.3	77.1*	83.0*	-6.7	81.4*	78.8*	95.0*	83.0*	81.3*
CC(C)CN(C(=O)COC(=O)CCSc1ccc(Cl)cc1)c1c(N)n(Cc2ccccc2)c(=O)[nH]c1=O	nt	nt	8.0	nt	nt	nt	nt	nt	nt	nt	nt
O=c1c(Br)ccc(Br)cc1Br	nt	nt	12.8	nt	nt	nt	nt	nt	nt	nt	nt
O=C(Cc1ccccc1)NNC(=O)Nc1ccc(Cl)c(Cl)c1	2.3	2.3	3.9	2.6	-9.2	-6.3	nt	nt	nt	nt	nt
COc1cc(CCN(C(=O)c2cc3ccccc3[nH]2)C(c2ccccn2)c2nc3ccccc3[nH]2)cc(OC)c1 (stereo not drawn)	nt	nt	-52.7	nt	nt	nt	nt	nt	nt	nt	nt
COc1ccc(CNC(=O)C[C@@H]2C=C[C@@H](NS(=O)(=O)c3cccc(OC)c3)[C@@H](CO)O2)cc1	nt	nt	13.5	nt	nt	nt	nt	nt	nt	nt	nt
CCCc1cc(C(=O)Nc2ccc(C(C)=O)cc2)no1	-4.9	1.6	11.2	-0.3	6.5	-0.4	nt	nt	nt	nt	nt
Nc1ccc(C(=O)OCC(=O)N2c3ccccc3Sc3ccccc32)cc1[N+](=O)[O-]	nt	nt	2.9	nt	nt	nt	nt	nt	nt	nt	nt
Cc1occc1C(=O)N/N=C/c1ccccc1[N+](=O)[O-]	36.9	-0.6	8.5	73.0*	55.5*	-20.1	46.8	47.1	85.0*	83.6*	31.8
COc1nc(-c2ccccc2)ccc1-c1noc(-c2cccs2)n1	-29.7	14.8	-169.7	-4.0	-50.3	22.2	nt	nt	nt	nt	nt
c1c2c(cc3sc(N4CCOCC4)nc13)OCCO2	88.9*	1.1	10.6	93.6*	94.1*	-1.7	89.0*	92.7*	100.2*	96.2*	57.3*
Cc1cc(C=C2C(=O)c3ccccc3C2=O)c(C)n1-c1ccccc1	74.0*	-19.4	-20.7	92.6*	92.1*	9.1	9.4	10.0	2.8	20.5	-3.4
Cc1ccc(NC(=O)Nc2ccccc2C(=O)NCc2ccccc2)cc1	42.4	1.7	-145.4	72.7*	25.1	-7.8	12.9	19.3	76.2*	56.3*	48.4
SMILES	SENP8 block-1	UBC13 polyUb	SENP8 block-2	SENP7 inh	SENP6 block	Apaf-1 inh	SENP8 conf	SENP6 confirm	SENP7 confirm	Casp3 SENP sel	SENP luc ctr
CCc1noc(C)c1C(=O)Nc1nc2ccc(F)cc2s1	64.2*	-3.7	-34.4	65.8*	81.2*	8.2	76.3*	75.6*	94.0*	74.6*	70.8*
NC(=O)c1c(NC(=O)c2ccccc2)sc2c1CCC2	40.8	3.3	-126.2	12.1	57.2*	3.0	-5.4	14.7	83.0*	41.6	-0.4
O=C1[C@H]2[C@@H](c3ccccc3)N[C@]3(CCCN(Cc4ccc(Br)cc4)C3=O)[C@H]2C(=O)N1Cc1ccccc1	nt	nt	6.0	nt	nt	nt	nt	nt	nt	nt	nt
Brc1ccc(-c2nnc(-c3cccc(Br)c3)o2)cc1	-13.2	-6.4	-0.6	7.4	-4.4	10.7	nt	nt	nt	nt	nt
O=C(Nc1ccc(Nc2ccccc2)cc1)Nc1ccccc1Cl	85.8*	-3.0	-1.4	85.1*	88.4*	24.1	70.9*	89.4*	98.9*	56.1*	63.0*
Cc1nnc(NC(=O)c2cc3ccccc3o2)s1	-4.7	-2.5	-13.8	1.5	-1.8	-6.3	nt	nt	nt	nt	nt
Cc1ccc(-c2nc3ccccc3[nH]2)s1	92.8*	1.6	-482.8	97.2*	97.0*	5.1	95.9*	96.2*	100.3*	96.3*	95.0*
CC(C)(C)OC(=O)Nc1ccccc1-n1nnnc1C(C(=O)c1ccc(F)cc1)N1CCOCC1 (stereo not drawn)	nt	nt	3.5	nt	nt	nt	nt	nt	nt	nt	nt
COc1ccc(N2C(=O)/C(=C/c3ccc([N+](=O)[O-])cc3)C=C2c2ccccc2)cc1	0.8	-79.5	20.7	60.5*	-9.3	0.4	7.2	6.9	9.4	7.1	1.9
O=C(/C=C/c1ccccc1Br)c1ccc2c(c1)OCO2	91.4*	-9.9	13.7	91.6*	94.1*	23.4	72.1*	73.8*	63.5*	59.8*	53.7*

Screening results deposited in PubChem BioAssay by Sanford-Burnham Center for Chemical Genomics.
